The text below walks through data of ChEMBL document CHEMBL1147988, “Synthesis of bridged piperazines with sigma receptor affinity” (Eur J Med Chem, 2007).

The target of one assay is Sigma 2 receptor. The assay is described as follows: Displacement of [3H]ditolylguanidine from sigma 2 receptor in Sprague-Dawley rat liver membrane. Format: cell membranes. On the technique in general: Loss of bound radioactivity is the signal in a displacement assay; it reports binding, not function.
The target in assay [1] is Sigma non-opioid intracellular receptor 1 (Cavia porcellus, UniProt Q60492). In words: Displacement of [3H](+)-pentazocine from sigma 1 receptor in guinea pig brain membrane. Type of assay: cell membranes.
The target in assay [2] is Kappa-type opioid receptor (Cavia porcellus, UniProt P41144). The assay is described as follows: Displacement of [3H]U-69593 from kappa opioid receptor in guinea pig brain membrane. Format: cell membranes.
Assay [3] addresses Mu-type opioid receptor (Cavia porcellus) (UniProt P97266). The assay is described as follows: Displacement of [3H]DAMGO from mu opioid receptor in guinea pig brain membrane at 10 uM. Type of assay: cell membranes. In a few lines: (§1)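 Single-point screen: percent inhibition of radioligand binding to guinea pig brain membranes with test compound at 10 µM.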
Another assay is filed under the species Cavia porcellus. The assay is described as follows: Displacement of [3H]MK-801 from NMDA receptor in guinea pig brain membrane at 10 uM. Type of assay: cell membranes. In short, it runs like this: as §1
Assay [4] addresses Kappa-type opioid receptor (Cavia porcellus) (UniProt P41144). The assay is described as follows: Displacement of [3H]U-69593 from kappa opioid receptor in guinea pig brain membrane at 10 uM. Type of assay: cell membranes. In short, it runs like this:
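Single-concentration test reported as percent inhibition of [3H]-U-69593 binding to guinea pig brain membranes. All experiments run in triplicate. Glass fibre filters presoaked 2 h at 4 °C in 0.5% polyethylenimine, then harvested by filtration. Bound radioactivity counted by liquid scintillation at 66% counting efficiency.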

The target of the next assay is Mu-type opioid receptor (Cavia porcellus, UniProt P97266). In words: Displacement of [3H]DAMGO from mu opioid receptor in guinea pig brain membrane. Type of assay: cell membranes.
The nature of assay [5]: Displacement of [3H]MK-801 from NMDA receptor in guinea pig brain membrane. Type of assay: cell membranes, Cavia porcellus.
Assay [6] addresses Sigma non-opioid intracellular receptor 1 (Cavia porcellus) (UniProt Q60492). In words: Selectivity for guinea pig sigma 1 receptor over rat sigma 2 receptor.

Molecules are shown by their SMILES.

Kappa-type opioid receptor, sequence (P41144 whole entry): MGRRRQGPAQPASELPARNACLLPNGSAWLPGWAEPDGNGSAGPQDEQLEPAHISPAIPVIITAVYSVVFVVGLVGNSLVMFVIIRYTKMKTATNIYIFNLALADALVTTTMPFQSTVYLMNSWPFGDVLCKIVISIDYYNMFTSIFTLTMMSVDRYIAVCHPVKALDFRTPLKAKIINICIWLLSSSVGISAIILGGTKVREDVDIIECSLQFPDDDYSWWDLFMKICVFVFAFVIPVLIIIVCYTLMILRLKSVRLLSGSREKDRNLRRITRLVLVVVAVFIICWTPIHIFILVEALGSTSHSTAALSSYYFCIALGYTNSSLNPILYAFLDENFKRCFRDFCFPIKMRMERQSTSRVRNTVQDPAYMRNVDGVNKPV
Mu-type opioid receptor (Cavia porcellus), sequence (P97266 whole entry): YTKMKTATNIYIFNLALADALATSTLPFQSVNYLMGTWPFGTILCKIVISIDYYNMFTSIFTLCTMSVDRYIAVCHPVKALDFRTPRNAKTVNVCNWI
Mu-type opioid receptor, sequence (P97266 whole entry): as above
Sigma non-opioid intracellular receptor 1, sequence (Q60492 whole entry): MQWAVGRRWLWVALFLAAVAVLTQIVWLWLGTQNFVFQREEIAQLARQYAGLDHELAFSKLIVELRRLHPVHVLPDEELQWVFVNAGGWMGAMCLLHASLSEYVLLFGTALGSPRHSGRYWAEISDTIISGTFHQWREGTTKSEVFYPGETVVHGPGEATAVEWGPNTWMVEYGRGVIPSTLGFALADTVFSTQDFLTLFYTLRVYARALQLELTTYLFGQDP
Kappa-type opioid receptor (Cavia porcellus), sequence (P41144 whole entry): as the sequence (P41144 whole entry) above
Sigma non-opioid intracellular receptor 1 (Cavia porcellus), sequence (Q60492 whole entry): as the sequence (Q60492 whole entry) above

With `COC1CCC2CN(CCc3ccccc3)C1CN2Cc1ccccc1` (centres undefined), the Ki – broadly, a measure of affinity in units of concentration, obtained from inhibition or displacement – at Sigma 2 receptor was 0.297 µM; in assay [1] it was 0.076 µM; in [2] it was 5.02 µM. Further, the inhibition (in general, how much of the control response was suppressed) in assay [3] stood at 68.6%; in the assay filed under Cavia porcellus, 50.5%.
As for `CN1CC2CCC(O)C1CN2Cc1ccccc1` (single isomer, unassigned; form 1) [listing 1 of 2 here], the results for the inhibition (in assay [3]; in the assay filed under Cavia porcellus; in [4]) were 4.7%, 13.7% and 13.2%, respectively.
For `c1ccc(CCN2CC3CCC(OCc4ccccc4)C2CN3Cc2ccccc2)cc1` (centres undefined), the Ki is 0.628 µM at Sigma 2 receptor, 0.175 µM in assay [1] and 2.23 µM in assay [2]. In addition, the inhibition in assay [3] amounted to 34.8%; in the assay listed under Cavia porcellus, 16.4%.
On to `CN1CC2CCC(O)C1CN2Cc1ccccc1` (single isomer, unassigned; form 1) [listing 2 of 2 here], for which the inhibition constant Ki at Sigma 2 receptor worked out at 2.89 µM; in [1], 4.97 µM.
With `CN1CC2CCC(O)C1CN2Cc1ccccc1` (single isomer, unassigned; form 2) [listing 1 of 2 here], the Ki at Sigma 2 receptor stood at 4.18 µM; in assay [1] it was 2.4 µM.
As for `O[C@@H]1CCC2CN(CCc3ccccc3)C1CN2Cc1ccccc1` (some centres undefined), the Ki worked out at 0.343 µM on Sigma 2 receptor, 0.0333 µM in assay [1], 2.46 µM in [2] and 4.96 µM at Mu-type opioid receptor. In the assay filed under Cavia porcellus, this compound showed an inhibition of 21.9%.
Compound `CN[C@]1(c2ccccc2Cl)CCCCC1=O` [ESKETAMINE] displayed a Ki in [5] of 0.108 µM.
Turning to `CO[C@@H]1CC[C@H]2CN(C)[C@@H]1CN2Cc1ccccc1`, the figures for the Ki (on Sigma 2 receptor; in assay [1]; in assay [2]) were 0.327 µM, 1.35 µM and 3.59 µM, respectively. In addition, the inhibition turned out to be 21.5% in assay [3] and 8.7% in the assay filed under Cavia porcellus.
For `CN1C[C@@H]2CC[C@@H](OCc3ccccc3)[C@H]1CN2Cc1ccccc1`, in that order: 0.0304 µM, 0.0162 µM, 0.585 µM, 70.4% and 0%.
As for `CCCCN1CC2CCC(O)C1CN2Cc1ccccc1` (centres undefined), the Ki at Sigma 2 receptor amounted to 0.447 µM; in [1] it was 0.0234 µM; in assay [2], 1.6 µM. Moreover, the inhibition worked out at 37.9% in [3] and 52.3% in the assay filed under Cavia porcellus.
With `CN1CC2CCC(O)C1CN2Cc1ccccc1` (single isomer, unassigned; form 2) [listing 2 of 2 here], the results for the inhibition (in assay [3]; in the assay listed under Cavia porcellus; in assay [4]) were 8.5%, 21% and 12.6%, respectively.
With `CCCCN1CC2CCC(OC)C1CN2Cc1ccccc1` (centres undefined), the Ki on Sigma 2 receptor was 0.219 µM; in [1] it was 0.0132 µM; in assay [2] it was 0.157 µM. The Selectivity ratio in assay [6] was 16. Further, the figures for the inhibition (in [3]; in the assay filed under Cavia porcellus) were 37.4% and 55.5%, respectively.
For the compound `COC1(OC)CC[C@H]2CN(C)[C@@H]1CN2Cc1ccccc1`, the Ki at Sigma 2 receptor was 1.83 µM; in assay [1], 3.5 µM; in assay [2], over 10 µM. The values for the inhibition (in [3]; in the assay filed under Cavia porcellus) were 27.6% and 44.3%, respectively.
With `CCCCN1CC2CCC(OCc3ccccc3)C1CN2Cc1ccccc1` (centres undefined), the Ki at Sigma 2 receptor turned out to be 0.82 µM; in [1] it was 0.0395 µM; in [2], 1.11 µM; at Mu-type opioid receptor, 3.32 µM. For the same compound, in assay [6], the Selectivity ratio was determined as 21. In the assay filed under Cavia porcellus, the inhibition is 21.5%.
In assay [5], `c1ccc(C2(N3CCCCC3)CCCCC2)cc1` [PHENCYCLIDINE] came in with a Ki of 0.028 µM.
Turning to `OC1CCC2CN(CCc3ccccc3)C1CN2Cc1ccccc1` (single isomer, unassigned), the Ki on Sigma 2 receptor turned out to be 0.588 µM; in assay [1] it was 0.0295 µM; in assay [2], 1.29 µM; at Mu-type opioid receptor it was 4.05 µM. The compound further gave an inhibition in the assay filed under Cavia porcellus of 20.6%.
